Results reported in ChEMBL document CHEMBL1134284, “The biological effects of structural variation at the meta position of the aromatic rings and at the end of the alkenyl chain in the alkenyldiarylmethane series of non-nucleoside reverse transcriptase inhibitors” (J Med Chem, 2001).

Tests used:
[1] = Ratio of CC50/EC50 was determined; type: cell-based; settings: human, CEM-SS cells; read-out: TI
In short: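 HIV-1 RF–infected CEM-SS cells (RPMI 1640, 10% heat-inactivated FBS, 2 mM glutamine, penicillin/streptomycin), plus mock-infected CEM-SS in parallel. Cell killing and viability were read by MTS/phenazine ethosulfate reduction at 490 nm 6 days after infection. […] Index = CC50 ÷ EC50. Triplicate tests.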

CEM-SS [2] = experiment: Concentration required for cytotoxicity against mock infected CEM-SS cells; type: functional; settings: Homo sapiens
In short: (§1)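 CEM-SS cells kept in RPMI 1640 with 10% heat-inactivated FBS, 2 mM glutamine, penicillin/streptomycin. Microtiter assay with cytopathic HIV-1 RF, or mock infection for toxicity. Viability read by MTS/phenazine ethosulfate reduction (absorbance 490 nm) 6 days after infection. […] Triplicate.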

[3] = system: Human immunodeficiency virus type 1 (RF/HAT ISOLATE); experiment: Inhibitory concentration for cytopathicity of HIV-1RF in CEM-SS cells; type: functional, organism-based; settings: Human immunodeficiency virus 1, RF; in short: as §1
[4] = biological target: Human immunodeficiency virus type 1 reverse transcriptase (Human immunodeficiency virus 1, UniProt Q72547); experiment: Inhibitory activity against HIV-1 Reverse Transcriptase with rCdG as the template primer
In short: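 Cell-free assay with purified recombinant HIV-1 RT (p66/p51 dimer). Activity measured as [32P]GTP incorporation into the poly(rC)/oligo(dG) homopolymer template/primer. IC50 is reported as inhibition of enzyme activity.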

CEM-SS [5] = experiment: Inhibitory concentration for cytopathicity of HIV-1RF in CEM-SS cells; Not active; type: functional, cell-based, Homo sapiens; in short: as §1

EC50 (CEM-SS [5])	Structure (SMILES)	selectivity ratio [1]	CC50 (CEM-SS [2]) [µM]	EC50 [3] [µM]	IC50 [4] [µM]
	COC(=O)c1cc(C(=CCCCC(=O)SC)c2cc(Cl)c(OC)c(C(=O)OC)c2)cc(Cl)c1OC	5.15	12.5	2.42	
	CCOC(=O)NCCC=C(c1cc(Cl)c(OC)c(C(=O)OC)c1)c1cc(Cl)c(OC)c(C(=O)OC)c1	17.2	12.2	0.71	1.93
	CCOC(=O)NCCC=C(c1cc(C)c(OC)c(C(=O)OC)c1)c1cc(C)c(OC)c(C(=O)OC)c1	5.34	3.59	0.67	0.016
	COC(=O)c1cc(C(=CCCCC(=O)N(C)C)c2cc(C)c(OC)c(C(=O)OC)c2)cc(C)c1OC	4.91	7.4	1.51	5.65
	C#CCCCC=C(c1cc(Br)c(OC)c(C(=O)OC)c1)c1cc(Br)c(OC)c(C(=O)OC)c1	> 43	> 200	4.7	6
	C#CCCCC=C(c1cc(Cl)c(OC)c(C(=O)OC)c1)c1cc(Cl)c(OC)c(C(=O)OC)c1	33	42.7	1.3	
	CCCCCC=C(c1cc(C)c(OC)c(C(=O)OC)c1)c1cc(C)c(OC)c(C(=O)OC)c1	2.5	17.2	6.8	1
	COC(=O)NCCC=C(c1cc(C)c(OC)c(C(=O)OC)c1)c1cc(C)c(OC)c(C(=O)OC)c1	59	12.4	0.21	4.93
	COC(=O)c1cc(C(=CCCCC(=O)N2CCCCC2)c2cc(C)c(OC)c(C(=O)OC)c2)cc(C)c1OC	2.74	14.7	5.37	7.12
	C=CCCCC=C(c1cc(Br)c(OC)c(C(=O)OC)c1)c1cc(Br)c(OC)c(C(=O)OC)c1	> 24	> 200	8.2	99
Not Active	COC(=O)c1cc(C(=CCCCS(C)(=O)=O)c2cc(Cl)c(OC)c(C(=O)OC)c2)cc(Cl)c1OC		14.9		
	COC(=O)c1cc(C(=CCCCc2ccccc2)c2cc(Br)c(OC)c(C(=O)OC)c2)cc(Br)c1OC	> 15	> 200	13.1	> 100
	COC(=O)c1cc(C(=CCCC[S+](C)[O-])c2cc(Cl)c(OC)c(C(=O)OC)c2)cc(Cl)c1OC (stereo not drawn)	3.15	36.9	11.7	
Not Active	CN/C(S)=N/CCC=C(c1cc(Cl)c(OC)c(C(=O)OC)c1)c1cc(Cl)c(OC)c(C(=O)OC)c1		1.36		> 100
	CCCCCC=C(c1cc(Cl)c(OC)c(C(=O)OC)c1)c1cc(Cl)c(OC)c(C(=O)OC)c1	> 1.8	> 29.1	16	
	COC(=O)c1cc(C(=CCCCC(=O)OC(C)C)c2cc(Br)c(OC)c(C(=O)OC)c2)cc(Br)c1OC	3.79	16.4	4.33	70.8
	COC(=O)c1cc(C(=CCCCC(OC)OC)c2cc(Cl)c(OC)c(C(=O)OC)c2)cc(Cl)c1OC		18.1		> 100
	COC(=O)c1cc(C(=CCCN2CCOC2=O)c2cc(Cl)c(OC)c(C(=O)OC)c2)cc(Cl)c1OC	6.02	13	2.15	9.47
	COC(=O)CCCC=C(c1cc(F)c(OC)c(C(=O)OC)c1)c1cc(F)c(OC)c(C(=O)OC)c1	36	68.3	1.9	
Not Active	CCCCCC=C(c1cc(C(=O)OC)c(OC)c(C(F)(F)F)c1)c1cc(C(=O)OC)c(OC)c(C(F)(F)F)c1		106		
	COC(=O)c1cc(C(=CCCCC(=O)OCC[Si](C)(C)C)c2cc(C)c(OC)c(C(=O)OC)c2)cc(C)c1OC	> 2.1	> 200	95.4	> 100
	CCOC(=O)CCCC=C(c1cc(C)c(OC)c(C(=O)OC)c1)c1cc(C)c(OC)c(C(=O)OC)c1	297	8.91	0.03	0.181

EC50 (CEM-SS [5])	Structure (SMILES)	selectivity ratio [1]	CC50 (CEM-SS [2]) [µM]	EC50 [3] [µM]	IC50 [4] [µM]
Not Active	CCNC(=O)NCCC=C(c1cc(Cl)c(OC)c(C(=O)OC)c1)c1cc(Cl)c(OC)c(C(=O)OC)c1		14.6		> 100
	CCCCCC=C(c1cc(I)c(OC)c(C(=O)OC)c1)c1cc(I)c(OC)c(C(=O)OC)c1		> 316		
	COC(=O)CCCC=C(c1cc(C)c(OC)c(C(=O)OC)c1)c1cc(C)c(OC)c(C(=O)OC)c1	24	6	0.25	< 1
	COC(=O)CCCC=C(c1cc(C(=O)OC)c(OC)c(C(F)(F)F)c1)c1cc(C(=O)OC)c(OC)c(C(F)(F)F)c1	1.2	17.2	14.3	> 200
	CCCCCC=C(c1ccc(OC)c(C(=O)OC)c1)c1ccc(OC)c(C(=O)OC)c1		14		
	COC(=O)c1cc(C(=CCCCC(=O)OC(C)C)c2cc(Cl)c(OC)c(C(=O)OC)c2)cc(Cl)c1OC	42.9	36.1	0.84	> 100
	COC(=O)NCCC=C(c1cc(Br)c(OC)c(C(=O)OC)c1)c1cc(Br)c(OC)c(C(=O)OC)c1	40.5	8.1	0.2	2.39
	CCSC(=O)CCCC=C(c1cc(Cl)c(OC)c(C(=O)OC)c1)c1cc(Cl)c(OC)c(C(=O)OC)c1	3.2	12.6	3.95	
	COC(=O)c1cc(C(=CCCNC(=O)OCC(C)C)c2cc(C)c(OC)c(C(=O)OC)c2)cc(C)c1OC	6.73	5.13	0.76	2.95
	COC(=O)c1cc(C(=CCCCC(=O)N(C)C)c2cc(Cl)c(OC)c(C(=O)OC)c2)cc(Cl)c1OC	6.94	2.65	0.38	0.687
Not Active	COC(=O)c1cc(C(=CCCCC(=O)N2CCCCC2)c2cc(Cl)c(OC)c(C(=O)OC)c2)cc(Cl)c1OC		3.59		> 100
	COC(=O)c1cc(C(=CCCN2CCOC2=O)c2cc(Br)c(OC)c(C(=O)OC)c2)cc(Br)c1OC	104	1.95	0.02	0.499
	COC(=O)NCCC=C(c1cc(Cl)c(OC)c(C(=O)OC)c1)c1cc(Cl)c(OC)c(C(=O)OC)c1	10.2	12.4	1.22	4.43
Not Active	COC(=O)c1cc(C(=CCCNC(C)=O)c2cc(Cl)c(OC)c(C(=O)OC)c2)cc(Cl)c1OC		19.1		> 100
	CCCOC(=O)CCCC=C(c1cc(C)c(OC)c(C(=O)OC)c1)c1cc(C)c(OC)c(C(=O)OC)c1	4.2	5.4	1.29	29.7
	CCCOC(=O)CCCC=C(c1cc(Br)c(OC)c(C(=O)OC)c1)c1cc(Br)c(OC)c(C(=O)OC)c1	> 17.5	> 20	1.14	9.15
	CCCCCC=C(c1cc(F)c(OC)c(C(=O)OC)c1)c1cc(F)c(OC)c(C(=O)OC)c1		13.4		
	COC(=O)c1cc(C(=CCCCc2ccccc2)c2cc(Cl)c(OC)c(C(=O)OC)c2)cc(Cl)c1OC	> 43	> 200	1.7	> 100
	COC(=O)c1cc(C(=CCCCSC)c2cc(Cl)c(OC)c(C(=O)OC)c2)cc(Cl)c1OC	> 3.77	> 20	5.31	> 100
	CCCOC(=O)CCCC=C(c1cc(Cl)c(OC)c(C(=O)OC)c1)c1cc(Cl)c(OC)c(C(=O)OC)c1	10.8	13.9	1.29	8.3
	C=CCCCC=C(c1cc(Cl)c(OC)c(C(=O)OC)c1)c1cc(Cl)c(OC)c(C(=O)OC)c1	> 15	> 200	13	258

Structure (SMILES)	EC50 (CEM-SS [5])	selectivity ratio [1]	CC50 (CEM-SS [2]) [µM]	EC50 [3] [µM]	IC50 [4] [µM]
COC(=O)c1cc(C(=CCCCC(=O)OC(C)C)c2cc(C)c(OC)c(C(=O)OC)c2)cc(C)c1OC	Not Active		4.32		60.4
COC(=O)c1cc(C(=CCCNC(=O)OCC(C)C)c2cc(Cl)c(OC)c(C(=O)OC)c2)cc(Cl)c1OC	Not Active		17.2		65.4
